Laboratory results published in ChEMBL document CHEMBL1133607, “Nonpeptide analogues of dynorphin A(1-8): design, synthesis, and pharmacological evaluation of kappa-selective agonists” (J Med Chem, 2000).
pKi: −log10 of the molar value.

Tests used:
[1] = target: Kappa-type opioid receptor (Cavia porcellus, UniProt P41144); experiment: Displacement of [3H]-U-69,593 from Opioid receptor kappa 1 in guinea pig cerebellar.
[2] = target: T1, Mu-type opioid receptor (Rattus norvegicus, UniProt P33535); experiment: Displacement of [3H]diprenorphine from opioid receptor mu 1 on crude membrane fractions obtained from whole rat brain (minus cerebellum); assay type: tissue-based
T1 sequence (P33535 whole entry): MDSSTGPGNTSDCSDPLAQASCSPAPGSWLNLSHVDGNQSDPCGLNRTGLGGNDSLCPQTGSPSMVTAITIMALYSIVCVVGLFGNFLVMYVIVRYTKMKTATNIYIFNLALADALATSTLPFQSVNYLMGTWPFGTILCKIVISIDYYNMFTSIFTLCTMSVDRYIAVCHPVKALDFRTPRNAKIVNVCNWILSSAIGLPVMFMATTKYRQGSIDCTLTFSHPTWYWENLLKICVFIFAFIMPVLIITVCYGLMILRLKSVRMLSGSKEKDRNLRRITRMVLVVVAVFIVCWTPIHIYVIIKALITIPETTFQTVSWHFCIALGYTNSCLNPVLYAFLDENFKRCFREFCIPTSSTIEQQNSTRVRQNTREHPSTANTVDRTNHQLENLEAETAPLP
Method in brief: (§1)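 Rat whole-brain (minus cerebellum) crude membranes, 1 mg protein/tube, in 50 mM Tris-HCl pH 7.4 with aprotinin, leupeptin and bacitracin. […] U50,488 and DADLE (300 nM each) saturate κ and δ sites; 1 µM DAMGO defines nonspecific binding. Compounds tested at 10^-11 to 10^-5 M. Ki values are the mean of three experiments in duplicate.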

[3] = target: T2, Delta-type opioid receptor (Rattus norvegicus, UniProt P33533); experiment: Displacement of [3H]diprenorphine opioid receptor delta 1 on crude membrane fractions obtained from the whole rat brain (minus cerebellum); assay type: tissue-based
T2 sequence (P33533 whole entry): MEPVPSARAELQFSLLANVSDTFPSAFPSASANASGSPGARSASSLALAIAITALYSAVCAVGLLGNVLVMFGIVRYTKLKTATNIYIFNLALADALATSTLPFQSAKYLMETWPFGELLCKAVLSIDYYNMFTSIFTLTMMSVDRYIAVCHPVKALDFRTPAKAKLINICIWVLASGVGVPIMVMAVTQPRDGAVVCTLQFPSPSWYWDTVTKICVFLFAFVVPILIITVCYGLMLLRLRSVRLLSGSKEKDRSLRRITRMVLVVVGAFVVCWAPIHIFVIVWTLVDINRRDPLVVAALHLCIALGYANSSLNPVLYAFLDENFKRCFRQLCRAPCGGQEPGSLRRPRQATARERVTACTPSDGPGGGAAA
Method in brief: as §1, with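 “DAMGO” for “DADLE”, “µ” for “δ”, “DPDPE” for “DAMGO”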

[4] = target: Opioid receptors; delta & kappa (Homo sapiens) (UniProt P41145+P41143); experiment: (§2) Ratio of affinity towards delta to kappa opioid receptor; assay type: protein assay
Chain of Opioid receptors; delta & kappa (Homo sapiens) (P41143 whole entry, looked up): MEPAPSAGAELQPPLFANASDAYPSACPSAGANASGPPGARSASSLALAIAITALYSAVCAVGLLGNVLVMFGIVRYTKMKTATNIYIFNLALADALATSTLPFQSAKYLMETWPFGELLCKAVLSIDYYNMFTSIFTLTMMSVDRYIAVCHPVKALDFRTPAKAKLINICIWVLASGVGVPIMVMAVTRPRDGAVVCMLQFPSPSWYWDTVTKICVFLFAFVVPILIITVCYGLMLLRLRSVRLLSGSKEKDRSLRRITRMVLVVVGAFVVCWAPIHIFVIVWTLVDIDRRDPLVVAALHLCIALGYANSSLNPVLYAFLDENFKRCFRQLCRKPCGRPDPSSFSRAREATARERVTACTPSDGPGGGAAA
Chain of Opioid receptors; delta & kappa (Homo sapiens) (P41145 whole entry, looked up): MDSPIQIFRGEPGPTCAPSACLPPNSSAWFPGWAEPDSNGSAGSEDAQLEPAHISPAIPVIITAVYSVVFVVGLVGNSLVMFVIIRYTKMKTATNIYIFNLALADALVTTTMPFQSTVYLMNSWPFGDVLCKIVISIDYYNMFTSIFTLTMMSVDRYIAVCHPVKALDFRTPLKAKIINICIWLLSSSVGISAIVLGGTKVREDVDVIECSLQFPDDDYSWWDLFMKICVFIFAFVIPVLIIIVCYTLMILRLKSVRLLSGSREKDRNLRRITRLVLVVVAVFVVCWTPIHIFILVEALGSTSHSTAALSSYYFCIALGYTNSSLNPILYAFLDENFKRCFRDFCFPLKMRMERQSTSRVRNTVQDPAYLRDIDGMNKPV

[5] = target: Opioid receptors; mu & kappa (UniProt P41145+P35372); experiment: Ratio of affinity towards mu and kappa opioid receptors; assay type: protein assay
Chain of Opioid receptors; mu & kappa (P35372 whole entry, looked up): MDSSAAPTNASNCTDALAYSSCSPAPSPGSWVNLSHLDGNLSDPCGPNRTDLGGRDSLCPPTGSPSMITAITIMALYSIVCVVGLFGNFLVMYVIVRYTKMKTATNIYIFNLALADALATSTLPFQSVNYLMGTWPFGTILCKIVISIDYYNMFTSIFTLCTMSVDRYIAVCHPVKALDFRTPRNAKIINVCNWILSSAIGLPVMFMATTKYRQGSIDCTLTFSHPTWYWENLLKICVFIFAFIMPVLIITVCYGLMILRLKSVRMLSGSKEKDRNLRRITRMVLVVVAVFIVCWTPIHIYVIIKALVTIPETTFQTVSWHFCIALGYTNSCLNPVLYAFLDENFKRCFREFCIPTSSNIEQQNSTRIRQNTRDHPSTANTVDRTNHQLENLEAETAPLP
Chain of Opioid receptors; mu & kappa (P41145 whole entry, looked up): as the sequence (P41145 whole entry, looked up) above

[6] = target: T2, Delta-type opioid receptor; experiment: Tested for binding affinity by [3H]diprenorphine displacement for Opioid receptor delta 1 are carried on crude membrane fractions obtained from the whole rat brain minus cerebellum.; assay type: tissue-based
Method in brief: as §1, with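 “DAMGO” for “DADLE”, “µ” for “δ”, “DPDPE” for “DAMGO”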

[7] = target: T1, Mu-type opioid receptor; experiment: Tested for binding affinity by [3H]diprenorphine displacement for Opioid receptor mu 1 was carried on crude membrane fractions obtained from the whole rat brain minus cerebellum..; assay type: tissue-based; method in brief: as §1
[8] = system: Mus musculus; experiment: Effective dose after 10 mg/kg of nor-BNI administered subcutaneously 10 min before agonist administered in mouse rotarod test; assay type: functional; conditions: sc, route subcutaneous
Method in brief: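 Male albino Swiss mice received nor-BNI 10 mg/kg sc 10 min before agonist (sc, saline/0.5% CMC). 30 min after agonist, mice were placed on an accelerating rotarod with three trials; failure in any trial counted as impaired. ED50 is […].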

[9] = system: Mus musculus; experiment: Antinociceptive activity by measuring effective dose after 10 mg/kg of nor-BNI administered subcutaneously 10 min before agonist administered in mouse; assay type: functional; conditions: sc, route subcutaneous
Method in brief: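 Male albino Swiss mice (20-25 g) given compound sc in saline with 0.5% CMC (0.1-10 mg/kg) 30 min before testing. nor-BNI 10 mg/kg sc given 10 min before agonist. Acetylcholine-induced abdominal constrictions were counted for 5 min after ip acetylcholine. ED50 is the dose that halves constrictions relative to vehicle.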

[10] = organism: Cavia porcellus; experiment: as §2

Chain of Kappa-type opioid receptor (P41144 whole entry): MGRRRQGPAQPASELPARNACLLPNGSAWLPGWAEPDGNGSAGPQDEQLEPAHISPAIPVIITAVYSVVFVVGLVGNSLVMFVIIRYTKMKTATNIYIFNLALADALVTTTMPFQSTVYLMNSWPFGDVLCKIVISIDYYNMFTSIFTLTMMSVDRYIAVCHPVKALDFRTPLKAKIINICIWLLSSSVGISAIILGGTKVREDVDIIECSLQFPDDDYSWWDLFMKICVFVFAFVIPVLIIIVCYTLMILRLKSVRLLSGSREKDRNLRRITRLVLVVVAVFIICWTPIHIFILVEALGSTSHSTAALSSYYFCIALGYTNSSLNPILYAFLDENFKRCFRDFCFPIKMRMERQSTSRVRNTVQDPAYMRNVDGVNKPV

## CC(C)CC(NC(=O)[C@]1(c2ccccc2)CC1CN1CC[C@@]2(C)c3cc(O)ccc3CC1C2C)C(=O)NCCCCCCN (some centres not stated)
[1]
  pKi: 6.62
[2]
  pKi: 5.51
[3]
  pKi: 5.47
[4]
  Ratio: 14.1
[5]
  Selectivity ratio: 12.7

## COC(=O)[C@]1(c2ccccc2)C[C@@H]1CN1CC[C@@]2(C)c3cc(O)ccc3CC1[C@@H]2C
[6]
  pKi: < 4.60
[7]
  pKi: < 4.60

## CCCCC(=N)NCCCCCCNC(=O)C(CC(C)C)NC(=O)CNC(=O)[C@]1(c2ccccc2)CC1CN1CC[C@@]2(C)c3cc(O)ccc3CC1C2C (some centres not stated)
[8]
  ED50: 11.9 mg/kg
[9]
  ED50: 1.1 mg/kg
[1]
  pKi: 8.28
[2]
  pKi: 5.67
[3]
  pKi: 5.65

## CC(C)CC(NC(=O)CNC(=O)[C@]1(c2ccccc2)CC1CN1CC[C@@]2(C)c3cc(O)ccc3CC1C2C)C(=O)NCCCN (some centres not stated)
[1]
  pKi: 6.55
[2]
  pKi: 4.79
[3]
  pKi: 4.97
[10]
  Selectivity ratio: 37.6
[5]
  Selectivity ratio: 57

## CCC(=N)NCCCCCCNC(=O)C(CC(C)C)NC(=O)CNC(=O)[C@]1(c2ccccc2)CC1CN1CC[C@@]2(C)c3cc(O)ccc3CC1C2C (some centres not stated)
[1]
  pKi: 7.33
[2]
  pKi: 5.38
[3]
  pKi: 5.30
[10]
  Selectivity ratio: 108
[5]
  Selectivity ratio: 89.8

## CCCC(=N)NCCCCCCNC(=O)C(CC(C)C)NC(=O)CNC(=O)[C@]1(c2ccccc2)CC1CN1CC[C@@]2(C)c3cc(O)ccc3CC1C2C (some centres not stated)
[1]
  pKi: 7.81
[2]
  pKi: 5.64
[3]
  pKi: 5.61
[10]
  Selectivity ratio: 158
[5]
  Selectivity ratio: 125

## CCCCC(=N)NCCCCNC(=O)C(CC(C)C)NC(=O)CNC(=O)[C@]1(c2ccccc2)CC1CN1CC[C@@]2(C)c3cc(O)ccc3CC1C2C (some centres not stated)
[1]
  pKi: 7.99
[2]
  pKi: 5.48
[3]
  pKi: 5.44
[10]
  Selectivity ratio: 359
[5]
  Selectivity ratio: 325

## CCCC(=N)NCCCNC(=O)C(CC(C)C)NC(=O)CNC(=O)[C@]1(c2ccccc2)CC1CN1CC[C@@]2(C)c3cc(O)ccc3CC1C2C (some centres not stated)
[1]
  pKi: 7.09
[2]
  pKi: 4.97
[3]
  pKi: 5.02
[10]
  Selectivity ratio: 118
[5]
  Selectivity ratio: 133

## CCC(=N)NCCCNC(=O)C(CC(C)C)NC(=O)CNC(=O)[C@]1(c2ccccc2)CC1CN1CC[C@@]2(C)c3cc(O)ccc3CC1C2C (some centres not stated)
[1]
  pKi: 6.59
[2]
  pKi: 4.96
[3]
  pKi: 4.98
[10]
  Selectivity ratio: 40.5
[5]
  Selectivity ratio: 42.5

## CCC(=N)NCCCCCCNC(=O)C(CC(C)C)NC(=O)[C@]1(c2ccccc2)CC1CN1CC[C@@]2(C)c3cc(O)ccc3CC1C2C (some centres not stated)
[1]
  pKi: 6.93
[2]
  pKi: 5.53
[3]
  pKi: 5.45
[10]
  Selectivity ratio: 30.5
[5]
  Selectivity ratio: 25.3

## CCCCC(=N)NCCCCCNC(=O)C(CC(C)C)NC(=O)CNC(=O)[C@]1(c2ccccc2)CC1CN1CC[C@@]2(C)c3cc(O)ccc3CC1C2C (some centres not stated)
[8]
  ED50: 9.2 mg/kg
[9]
  ED50: 0.88 mg/kg
[1]
  pKi: 8.17
[2]
  pKi: 5.60
[3]
  pKi: 5.56

## CC(C)CC(NC(=O)[C@]1(c2ccccc2)CC1CN1CC[C@@]2(C)c3cc(O)ccc3CC1C2C)C(=O)NCCCCCCN=C(N)N (some centres not stated)
[1]
  pKi: 6.86
[2]
  pKi: 5.58
[3]
  pKi: 5.55
[10]
  Selectivity ratio: 20.3
[5]
  Selectivity ratio: 18.9

## CCC(=N)NCCCCNC(=O)C(CC(C)C)NC(=O)CNC(=O)[C@]1(c2ccccc2)CC1CN1CC[C@@]2(C)c3cc(O)ccc3CC1C2C (some centres not stated)
[1]
  pKi: 6.76
[2]
  pKi: 5.13
[3]
  pKi: 5.01
[10]
  Selectivity ratio: 55.2
[5]
  Selectivity ratio: 42.6

## CC(C)CC(NC(=O)CNC(=O)[C@]1(c2ccccc2)CC1CN1CC[C@@]2(C)c3cc(O)ccc3CC1C2C)C(=O)NCCCCCN (some centres not stated)
[1]
  pKi: 6.61
[2]
  pKi: 4.96
[3]
  pKi: 5.02
[10]
  Selectivity ratio: 38.9
[5]
  Selectivity ratio: 44.4

## CCCC(=N)NCCCCCNC(=O)C(CC(C)C)NC(=O)CNC(=O)[C@]1(c2ccccc2)CC1CN1CC[C@@]2(C)c3cc(O)ccc3CC1C2C (some centres not stated)
[1]
  pKi: 7.19
[2]
  pKi: 5.14
[3]
  pKi: 5.28
[10]
  Selectivity ratio: 79.8
[5]
  Selectivity ratio: 110
